pIC50: −log10 of the molar value.

The test system of one test is L5178Y. Kind of test: Cytotoxicity against mouse L5178Y cells assessed as reduction in cell viability incubated for 72 hrs by MTT assay. In kind it is functional, cell-based. An outline of the steps:
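MTT assay on L5178Y mouse lymphoma cells. Kahalalide F was the positive control; 0.1% ethylene glycol monomethyl ether in DMSO was the negative control.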
Background: Formazan colour is commonly taken as a measure of viable cells.

A further test concerns A2780. Kind of test: Cytotoxicity against human A2780 cells assessed as reduction in cell viability incubated for 72 hrs by MTT assay. In kind it is functional, cell-based. Conditions: A2780, 72 h. The method, boiled down:
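A2780 human ovarian cancer cells were seeded at 9500 cells/well and, after 24 h, exposed to 3.6-fold serial dilutions of compound for 72 h. MTT (5 mg/mL in PBS) was added, and the formazan was dissolved in DMSO. Absorbance was read at 544 and 690 nm. Cisplatin was the positive control and 0.9% sodium chloride the negative control.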

Broadly, the pIC50 is the IC50 on a negative log10 scale, so that one unit is a factor of ten. Take `COc1cc(O)c2c(=O)c3c(C)cc(O)cc3oc2c1`: the pIC50 in the test with L5178Y and in the test on A2780 was below 5.00 in each case.

Consider `COC1=CC(=O)C[C@@H](C)[C@]12Oc1cc(OC)cc(OC)c1C2=O`, for which the pIC50 in the test with L5178Y and in the test with A2780 was below 5.00 each time.

As to `COc1cc(O)c(C(=O)c2c(C)cc(O)cc2OC)c(O)c1`, the pIC50 with L5178Y and in the test with A2780 was below 5.00 in each case.

As to `COc1cc(O)c(C(=O)c2c(C)cc(O)cc2OC)c(O)c1Cl`, the negative-log IC50 (pIC50) in the test on L5178Y and in the test with A2780 was below 5.00 in each case.

For the compound `COC(=O)Cc1cc(OC)cc(O)c1C(C)=O`, the pIC50 in the test on L5178Y and in the test on A2780 was below 5.00 in each case.

`COC(=O)c1c(O)cc(OC)c(Cl)c1Oc1c(C)cc(O)cc1OC`: the pIC50 in the test with L5178Y and with A2780 was below 5.00 throughout.

Consider `COc1cc(O)cc(C)c1C(=O)c1c(O)c(Cl)c(OC)c(Cl)c1O`, for which the pIC50 in the test with L5178Y and in the test on A2780 was below 5.00 in each case.

Consider `COc1cc(C[C@]23COC(/C=C/C=C/C=C/C(=O)O)=CC2=C(Br)C(=O)[C@](C)(OC(=O)C[C@H](O)C[C@@H](C)O)C3=O)c(C(C)=O)c(O)c1O`, for which the pIC50 was 4.86 in the test on L5178Y and 4.43 in the test on A2780.

In the case of `COC(=O)Cc1cc(O)cc(O)c1C(C)=O`, the pIC50 in the test on L5178Y and in the test on A2780 was below 5.00 in each case.

As for `COC(=O)c1c(O)cc(OC)c(Cl)c1Oc1c(C)cc(OC)cc1OC`, the pIC50 in the test with L5178Y and in the test with A2780 was below 5.00 throughout.

Regarding `COc1cc(C[C@]23COC(/C=C/C=C/C=C/C(=O)O)=CC2=C(Br)C(=O)[C@@](C)(OC(=O)C[C@H](O)C[C@@H](C)O)C3=O)c(C(C)=O)c(O)c1O`, the pIC50 was 5.05 with L5178Y and 5.57 in the test on A2780.

With `COC(=O)[C@@]12C(O)=C(C)C(=O)[C@]1(C)C(C)=C[C@H]1[C@]34CC[C@H](OC(C)=O)C(C)(C)[C@H]3[C@H](C[C@@]12C)OC4=O`, the pIC50 with L5178Y and in the test with A2780 was below 5.00 each time.

Consider `CC1(C)C=Cc2cc3c(cc2O1)c(C[C@@H]1NC(=O)C2=CCCN2C1=O)c1n3C=CC1(C)C`, for which the pIC50 in the test with L5178Y and in the test with A2780 was below 5.00 each time.

Take `C/C=C1\NC(=O)[C@H](Cc2ccccc2)NC(=O)[C@@H](C(C)C)NC(=O)[C@@H]([C@@H](C)CC)NC(=O)[C@H](NC(=O)[C@H](NC(=O)[C@H](CCCN)NC(=O)[C@H]2CCCN2C(=O)[C@H](NC(=O)[C@@H](NC(=O)[C@@H](NC(=O)[C@H](NC(=O)CCCC(C)C)C(C)C)[C@@H](C)O)C(C)C)C(C)C)[C@@H](C)CC)[C@@H](C)OC(=O)[C@H](C(C)C)NC1=O`: the pIC50 in the test with L5178Y was 5.37.

For the compound `COC1=CC(=O)C[C@@H](C)[C@]12Oc1c(Cl)c(OC)cc(OC)c1C2=O` [GRISEOFULVIN], the pIC50 in the test with L5178Y and in the test with A2780 was below 5.00 in each case.

As to `Cc1cc(O)cc2oc3cc(O)cc(O)c3c(=O)c12` [NORLICHEXANTHONE], the pIC50 in the test on L5178Y and with A2780 was below 5.00 each time.

For `C=C(C)C1(O)OC(=O)C=C1OC` (stereo not drawn) [PENICILLIC ACID], the values for the pIC50 in the test on L5178Y and in the test on A2780 were 5.05 and below 5.00, respectively.

The values above are taken from ChEMBL document CHEMBL4387788, “Brominated Azaphilones from the Sponge-Associated Fungus Penicillium canescens Strain 4.14.6a” (J Nat Prod, 2019).
